Laboratory results published in ChEMBL document CHEMBL1122108, “(+/-)-2-Depentylperhydrohistrionicotoxin: a new probe for a regulatory site on the nicotinic acetylcholine receptor-channel” (1982).

Experiments:
[1] = Percent block of sciatic nerve sartorius muscle twitch of frog 30 min after direct stimulation and exposure to 50 uM toxin for 60 min; assay type: functional, Muscle tissue
Method in brief: (§1)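 Frog sartorius nerve-muscle in oxygenated physiological solution (100% O2, pH 6.9-7.1). Indirect: nerve stimulated with supramaximal 0.05-0.1 ms pulses via Ag-AgCl salt-bridge electrode. Direct: supramaximal 1.0-2.0 ms rectangular pulses at 0.05 Hz through bipolar platinum electrode around mid-muscle. Compounds at 50 µM, diluted in physiological solution just before use, applied 60 min. Twitch tension recorded; means ± SD from at least three muscles.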

[2] = Percent block of sciatic nerve sartorius muscle twitch of frog 60 min after direct stimulation and exposure to 50 uM toxin for 60 min; assay type: functional, Muscle tissue; method in brief: as §1
[3] = Percent block of sciatic nerve sartorius muscle twitch of frog 60 min after indirect stimulation and exposure to 50 uM toxin for 60 min; assay type: functional, Muscle tissue; method in brief: as §1
[4] = Percent block of sciatic nerve sartorius muscle twitch of frog 30 min after indirect stimulation and exposure to 50 uM toxin for 60 min; assay type: functional, Muscle tissue; method in brief: as §1
[5] = Percent maximum potentiation of the sciatic nerve sartorius muscle twitch after direct stimulation and exposure to 50 uM toxin for 60 min; assay type: functional, frog, Muscle tissue; method in brief: as §1
[6] = Percent maximum potentiation of the sciatic nerve sartorius muscle twitch after indirect stimulation and exposure to 50 uM toxin for 60 min; assay type: functional, frog, Muscle tissue; method in brief: as §1

Compound	Block [1]	Block [2]	Block [3]	Block [4]	Activity [5]	Activity [6]
CCCC[C@@H]1[C@H](O)CCCC12CCCCN2C (some centres undefined)	5%	5%	65%	62%	–	–
CCCC[C@@H]1[C@H](O)CCCC12CCCCN2 (some centres undefined)	19%	30%	61%	55%	–	–
CCCCC1C(O)CCCC12CCCCN2C(C)=O (centres undefined)	20%	24%	26%	10%	103%	116%
CCCCC1C(O)CCCC12CCCCN2C (centres undefined)	24%	30%	92%	78%	–	–
CCCC[C@@H]1[C@@H](OC(C)=O)CCCC12CCCC[N+]2(C)C.[I-] (some centres undefined)	34%	47%	91%	85%	–	–
CCCCC1C(O)CCCC12CCCCN2 (centres undefined)	52%	52%	100%	96%	–	–
CCCCC1C2CCCC13CCCCN3C(=O)O2 (centres undefined)	22%	31%	66%	35%	–	–
CCCC[C@@H]1C(=O)CCCC12CCCCN2C (some centres undefined)	26%	33%	56%	49%	–	–
CCCCCC1CCC[C@]2(CCC[C@H](O)C2CCCC)N1 (some centres undefined)	47%	45%	100%	100%	–	–
CCCC[C@@H]1[C@H](O)CCCC12CCCC[N+]2(C)C.[I-] (some centres undefined)	48%	49%	83%	74%	–	–
CCCC[C@@H]1[C@@H](O)CCCC12CCCC[N+]2(C)C.[I-] (some centres undefined)	29%	43%	49%	39%	–	–
CCCCC1C(OC(=O)OC)CCCC12CCCCN2C(=O)OC (centres undefined)	0%	0%	0%	0%	–	–
CCCC[C@@H]1C(=O)CCCC12CCCCN2 (some centres undefined)	8%	25%	58%	46%	–	–
CCCCC1C(OC(C)=O)CCCC12CCCCN2C (centres undefined)	22%	25%	94%	88%	–	–
CCCCC1C(OC(=O)OC)CCCC12CCCCN2 (centres undefined)	14%	25%	82%	67%	–	–
CCCC[C@@H]1C(=O)CCCC12CCCCN2C(C)=O (some centres undefined)	0%	6%	20%	7%	102%	117%
CCCCC1C(OC(C)=O)CCCC12CCCCN2C(C)=O (centres undefined)	0%	0%	0%	0%	118%	125%
